This is a sample that favours compounds with a hit; in the whole collection about 1.8% have one here.
STAT3 inh = STAT3 signaling inhibition | U3A cells, IL-6 STAT3-luciferase reporter, luminescence; host cell line lacks STAT1 | inhibition, % at 5.5 µM | 0.89% of 190,000 active | AID 862;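 active = inhibition above the mean inhibition across all screened compounds plus 3 SD, cut at about 44% in these data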;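 also: 0% = DMSO only wells and 100% = 100 µM nifuroxazide control wells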
PERK inhibitor = human PERK inhibition, primary cell-based screen; Q9NZJ5; CHO PERK-DD fusion, SEAP luminescence translation reporter; inhibition, % at 5.6 µM; 0.17% of 220,000 active; AID 1416;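 active = inhibition above the mean inhibition of all tested compounds plus 3 SD, set separately per screening campaign, cut at about 2.9% in these data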;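 also: PERK kinase domain activated by AP20187 dimerizer at 100 nM; 0% = DMSO with dimerizer and 100% = rapamycin at 8.4 µM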
Target sequence (Q9NZJ5 whole entry, looked up, the tested form may be a part): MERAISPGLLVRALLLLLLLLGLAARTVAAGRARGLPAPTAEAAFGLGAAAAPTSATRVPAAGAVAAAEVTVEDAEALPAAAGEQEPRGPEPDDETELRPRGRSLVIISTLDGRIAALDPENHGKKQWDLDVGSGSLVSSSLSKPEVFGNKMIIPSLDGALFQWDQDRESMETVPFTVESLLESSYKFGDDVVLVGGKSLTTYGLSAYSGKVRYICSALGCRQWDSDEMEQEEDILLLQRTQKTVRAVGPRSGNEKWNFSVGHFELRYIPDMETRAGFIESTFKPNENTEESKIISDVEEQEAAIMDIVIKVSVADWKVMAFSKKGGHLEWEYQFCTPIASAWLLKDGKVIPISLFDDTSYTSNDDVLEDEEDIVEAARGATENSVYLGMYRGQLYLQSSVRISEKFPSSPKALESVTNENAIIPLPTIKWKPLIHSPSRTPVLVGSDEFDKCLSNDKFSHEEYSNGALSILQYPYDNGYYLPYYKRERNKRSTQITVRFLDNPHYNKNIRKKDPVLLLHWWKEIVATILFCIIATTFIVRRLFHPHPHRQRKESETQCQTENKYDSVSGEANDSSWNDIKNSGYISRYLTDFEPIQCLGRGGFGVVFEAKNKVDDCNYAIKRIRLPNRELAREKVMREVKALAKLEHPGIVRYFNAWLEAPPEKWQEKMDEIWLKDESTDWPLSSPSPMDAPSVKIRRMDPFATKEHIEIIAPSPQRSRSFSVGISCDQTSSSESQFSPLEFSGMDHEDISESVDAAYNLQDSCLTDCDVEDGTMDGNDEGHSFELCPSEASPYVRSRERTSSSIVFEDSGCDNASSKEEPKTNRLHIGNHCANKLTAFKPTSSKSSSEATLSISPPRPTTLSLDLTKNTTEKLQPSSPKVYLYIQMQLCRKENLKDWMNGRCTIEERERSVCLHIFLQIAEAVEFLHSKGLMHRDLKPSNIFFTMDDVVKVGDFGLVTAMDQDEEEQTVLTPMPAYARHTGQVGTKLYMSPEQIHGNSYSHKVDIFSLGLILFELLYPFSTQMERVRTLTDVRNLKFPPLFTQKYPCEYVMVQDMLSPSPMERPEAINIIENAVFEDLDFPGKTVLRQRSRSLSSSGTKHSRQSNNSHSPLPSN
STAT1 inh = STAT1 signaling inhibition. NIH 3T3 STAT1-luciferase reporter, IFN-gamma, luminescence. 0.35% of 200,000 active. inhibition, % at 5.5 µM;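 active = inhibition above a set limit, the mean inhibition across all tested compounds plus 3 SD, cut at about 34% in these data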;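 also: 0% = IFN-gamma with DMSO and 100% = IFN-gamma with 300 µM nifuroxazide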
STAT3 act-1 = increases IL-6 driven STAT3 reporter signal; U3A cells, IL-6 STAT3-luciferase reporter, luminescence; 100% = signal with IL-6 EC80 alone; activation (% of control), % at 5.6 µM; 0.91% of 190,000 active; AID 871;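 active = activation above the screen-wide mean of compound activation plus 3 SD, cut at about 130% in these data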;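 also: 0% = background luminescence of wells with medium and substrate only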
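Test system: STAT3-luciferase reporter U3A cells; Detection: reporter luminescence signal; Times: 1 h compound pre-exposure, 6 h IL-6 stimulation, 37 °C; Benchmarks: IL-6-only high control; Also added: IL-6 stimulus at 33 ng/mL final.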
STAT3 act-2 = STAT3 activation, confirmation assay; potentiation (% of control), % at 5.7 µM; shares compounds with STAT3 act-1; 64% of 1,200 active; AID 1267; U3A STAT3-luciferase reporter, IL-6 potentiation, luminescence; U3A cells lack STAT1; 100 means same as IL-6 alone;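 active = percent activation of the STAT3 luciferase reporter above a set limit taken from the earlier primary screen, cut at about 130% in these data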;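 also: 0% = background signal of medium plus substrate and 100% = median of IL-6 with DMSO wells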
NFkB act STAT3ct = activates NF-kappaB, counter-screen to STAT3 activators | 11% of 1,200 active | shares compounds with STAT3 act-1 | human cells, NF-kappaB reporter activation | activation (% of control), % at 5.7 µM; in the data active = activation above about 120%;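 also: reporter induced by TNF-alpha stimulation; 100% = median of stimulated DMSO wells and 0% = no signal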
STAT1 act STAT3c = counter-screen for STAT3 activators: STAT1 activation | 13% of 1,200 active | NIH 3T3 STAT1-luciferase reporter, IFN-gamma, luminescence | AID 1318 | shares compounds with STAT3 act-1 | activation (% of control), % at 5.7 µM;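 active = activation above the solvent-only control well mean plus 3 SD, set per screening run, cut at about 120% in these data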;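 also: 100% = IFN-gamma with DMSO median signal so 100% means no change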
Starred values were filed as active, the others as inactive; . = not tested or not shown.

SMILES | STAT3 inh | PERK inhibitor | STAT1 inh | STAT3 act-1 | STAT3 act-2 | NFkB act STAT3ct | STAT1 act STAT3c
CCC(Sc1nnc2c3ccccc3n(CC)c2n1)C(=O)Nc1sc2c(c1C#N)CCCC2 (stereo not given) | -9 | 1 | -4 | 108 | . | . | .
N/C(=N\OC(=O)c1cccc2ccccc12)c1ccc(Br)cc1 | -46 | 1 | 3 | 139* | 135* | 107 | 106
O=C(OC1CCN(c2ncc(C(F)(F)F)cc2Cl)CC1)c1ccc(Cl)cc1 | 2 | 1 | -2 | 104 | . | . | .
Oc1ccc(Br)cc1-c1cc(-c2ccccc2)n[nH]1 | -46 | 1 | -4 | 141* | 125 | 104 | 101
FC(F)(F)c1cccc(-c2nc3nc(Cl)c(Cl)nc3[nH]2)c1 | . | 0 | . | . | . | . | .
CCOC(=O)c1[nH]c2ccccc2c1NC(=O)COC | -70 | 1 | 18 | 168* | 165* | 101 | 93
Cc1ccc(Cl)cc1N1CCN(C(=O)Cc2c(C(=O)O)[nH]c3ccccc23)CC1 | -45 | 0 | 8 | 138* | 123 | 106 | 93
Cc1cccc(CN2C(=O)c3ccccc3Sc3ccc(C(=O)O)cc32)c1 | . | 2 | . | . | . | . | .
O=C(Nc1cccc2ccccc12)c1ccc(Cn2cc(Cl)cn2)cc1 | 6 | 0 | 2 | 101 | . | . | .
Cc1ccc(C)c(C(=O)O/N=C(\N)c2ccc(Br)cc2)c1 | -61 | 0 | 8 | 155* | 150* | 108 | 102
Nc1nccc(-c2ccc(-n3cccc3)cc2)n1 | 9 | 1 | -19 | 100 | . | . | .
COc1ccc(C2C(C(=O)c3cccs3)=C(O)C(=O)N2c2nncs2)cc1 (stereo not given) | -51 | 1 | -1 | 150* | 129 | 103 | 99
COc1cccc(C2c3[nH]c4ccccc4c3CCN2CCCn2cccn2)c1 (stereo not given) | -31 | 0 | 9 | 132 | . | . | .
CCn1cc(CN2CCc3c([nH]c4ccccc34)C2c2cccc(O)c2)c(C)n1 (stereo not given) | -41 | -1 | 11 | 142* | 140* | 102 | 89
CCOC(=O)C1=C(CSc2nc(-c3ccccc3)ccc2C#N)OC(N)=C(C#N)C1c1ccccc1 (stereo not given) | -6 | 0 | -3 | 102 | . | . | .
COc1ccc(CCN(Cc2cc3cccc(C)c3n3nnnc23)C(=O)c2ccncc2)cc1OC | -4 | 0 | 0 | 106 | . | . | .
C=CCN(c1ccc(C(=O)Nc2ccc(C)c(C)c2)cc1)S(C)(=O)=O | -7 | 0 | 1 | 104 | . | . | .
COc1ccc(/C=N/NS(=O)(=O)c2ccc(C)cc2)cc1OC(=O)c1ccc(C)cc1 | 4 | -1 | 8 | 101 | . | . | .
Cc1ccc(CSc2nc3ccccc3cc2C=O)cc1 | -104 | 2 | -1 | 193* | 153* | 109 | 102
O=C(CN1C(=O)/C(=C/c2c(F)cccc2Cl)Oc2ccccc21)NCc1ccco1 | -61 | 0 | 8 | 154* | 187* | 99 | 96
CC(C)NC(=O)NC(=O)COC(=O)/C=C/c1ccccc1[N+](=O)[O-] | -55 | 1 | 29 | 147* | 159* | 111 | 80
O=C1CC(Nc2ccc3ccccc3c2)C(=O)N1Cc1ccccc1 (stereo not given) | -36 | -1 | -5 | 138* | 135* | 104 | 103
Cc1cccn2cc(-c3ccc(F)cc3)nc12 | 11 | 1 | -33 | 95 | . | . | .
COC(=O)CNC(=O)COC(=O)/C=C/c1ccccc1[N+](=O)[O-] | -35 | 0 | 22 | 144* | 140* | 103 | 76
Cc1cc(-c2nc3c4c5c(sc4[nH]c(=O)n3n2)CCC5)c(C)o1 | -57 | 1 | 2 | 151* | 134* | 97 | 94
SMILES | STAT3 inh | PERK inhibitor | STAT1 inh | STAT3 act-1 | STAT3 act-2 | NFkB act STAT3ct | STAT1 act STAT3c
Cc1ccc(S(=O)(=O)N(C)c2ccccc2C(=O)NC2CCCC2)cc1 | -1 | 0 | 2 | 103 | . | . | .
O=C(O)c1cc(-c2c[nH]c3ccccc23)nc2ccc3ccccc3c12 | -49 | 0 | 11 | 142* | 163* | 112 | 100
Cc1ccccc1NS(=O)(=O)c1cc(C(=O)Nc2cccc(N(C)S(C)(=O)=O)c2)ccc1C | 10 | 0 | 8 | 96 | . | . | .
CC(C)n1cc(CN2CCN(CCc3ccccc3)C(CCO)C2)cn1 (stereo not given) | 1 | 2 | -7 | 110 | . | . | .
Nn1c(=O)[nH]c2c([nH]c3ccccc32)c1=O | -45 | 1 | 18 | 147* | 152* | 102 | 90
COc1ccccc1S(=O)(=O)Nc1ccc2cn[nH]c2c1 | -26 | 1 | 2 | 126 | . | . | .
CCN(CC(=O)NC(C)(C)C)C(=O)C(c1ccccc1)c1ccccc1 | 9 | 0 | 3 | 99 | . | . | .
COc1ccc(OC)c(NC(=O)c2cc3ccccc3o2)c1 | -43 | 0 | -8 | 136* | 129 | 109 | 112
CCOc1ccc(NC(=O)C(Cc2ccccc2)N2C(=O)c3cccc4cccc(c34)C2=O)cc1 (stereo not given) | -36 | 0 | 0 | 138* | 119 | 96 | 97
Cc1c(C(=O)Nc2ccccn2)oc2ccccc12 | -59 | 0 | -28 | 154* | 218* | 142* | 173*
COc1ccc(N2CCN(C(=O)CCN3C(=S)NC(C)(C)CC3C)CC2)cc1 (stereo not given) | 8 | 0 | -1 | 97 | . | . | .
CSc1ncc(CN2CCc3c([nH]c4ccccc34)C2c2cccc(O)c2)cn1 (stereo not given) | -53 | -2 | -8 | 154* | 147* | 103 | 99
O=C(CN1C(=O)CCC1=O)Nc1ccc(Cc2ccc(NC(=O)CN3C(=O)CCC3=O)cc2)cc1 | 5 | 0 | -2 | 97 | . | . | .
O=Cc1cc2ccccc2nc1SCc1ccc(Cl)c(Cl)c1 | -17 | 0 | 1 | 120 | . | . | .
Cc1cc(C)n(-c2nc(-c3ccccc3)cs2)n1 | -44 | 0 | -14 | 137* | 120 | 121* | 122*
COc1ccc(-c2nc(NC(=O)c3n[nH]c(=O)c4ccccc34)sc2C)cc1 | 0 | -1 | -6 | 100 | . | . | .
Cn1nnnc1SCc1nc2ccccc2s1 | -43 | -1 | -12 | 139* | 139* | 115 | 124*
Cc1oc(/N=C/c2ccccc2O)c(C#N)c1C | -49 | 2 | -5 | 146* | 157* | 106 | 101
Cc1cccc(NC(=O)C2=C(O)c3ccccc3N(C)S2(=O)=O)c1 | -60 | -1 | 1 | 155* | 95 | 109 | 99
CN=C(c1ccc(C)cc1)n1c(=S)nc(-c2ccc(C)cc2)n(C)c1=S | -15 | 2 | -9 | 114 | . | . | .
CN(C)c1ccc2c(c1)OC(N)=C(C#N)C2c1cccc(F)c1 (stereo not given) | -50 | 0 | -11 | 146* | 100 | 153* | 112
